Measured values published in ChEMBL document CHEMBL5058577, “EUbOPEN Chemogenomics Library 2 (Multiplex)” (2022).

Test system: HEK-293T
Assay: Multiplex assay against HEK293T
Assay type: toxicity, cell-based
Details: human
Procedure, shortened: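 Hoechst33342, BioTracker Green Microtubule Cytoskeleton Dye, MitoTracker Red and Annexin V Alexa Fluor 680 were added to live cells at seeding, and imaging on a CQ1 microscope at 37°C and 5% CO2 followed compound addition. Gating by CellPathfinder machine learning separated cells into Hoechst high-intensity objects or normal cells, then normal cells into healthy, pyknosed or fragmented nuclei, then pyknosed cells into mitotic or apoptotic. Per cents of healthy-nucleus cells are reported for the tubulin, mitochondrial-mass and membrane-permeability phenotypes.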

[1] = 12 h, 1 µM, compound concentration 1 uM, replicate 1
[2] = 12 h, 1 µM, compound concentration 1 uM, replicate 2
[3] = 12 h, 10 µM, compound concentration 10 uM, replicate 1
[4] = 12 h, 10 µM, compound concentration 10 uM, replicate 2
[5] = 24 h, 1 µM, compound concentration 1 uM, replicate 1
[6] = 24 h, 1 µM, compound concentration 1 uM, replicate 2
[7] = 24 h, 10 µM, compound concentration 10 uM, replicate 1
[8] = 24 h, 10 µM, compound concentration 10 uM, replicate 2
[9] = 48 h, 1 µM, compound concentration 1 uM, replicate 1
[10] = 48 h, 1 µM, compound concentration 1 uM, replicate 2
[11] = 48 h, 10 µM, compound concentration 10 uM, replicate 1
[12] = 48 h, 10 µM, compound concentration 10 uM, replicate 2

COC[C@@H](c1ccc(C(F)(F)F)cc1)N1CCN(C2(C)CCN(C(=O)c3c(C)ncnc3C)CC2)C[C@@H]1C.O=C(O)/C=C\C(=O)O [VICRIVIROC MALEATE]
Population Apoptotic (%) [1]: 46% | Population Fragmented Nuclei (%) [1]: 7% | Population Healthy Nuclei (%) [1]: 80% | Population Hoechst High Intensity Objects (%) [1]: 9% | Population Membrane Permeable-Phenotype (%) [1]: 0% | Population Mitochondria Different-Phenotype (%) [1]: 47% | Population Mitotic Cells (%) [1]: 53% | Population Normal (%) [1]: 90% | Population Pyknosed Nuclei (%) [1]: 12% | Population Tubulin-Different-Phenotype (%) [1]: 27% | Total Cell Count [1]: 406 | Population Apoptotic (%) [2]: 45% | Population Hoechst High Intensity Objects (%) [2]: 5% | Population Mitochondria Different-Phenotype (%) [2]: 51% | Population Mitotic Cells (%) [2]: 54% | Population Normal (%) [2]: 94% | Population Pyknosed Nuclei (%) [2]: 11% | Population Tubulin-Different-Phenotype (%) [2]: 17% | Total Cell Count [2]: 387 | Population Apoptotic (%) [3]: 44% | Population Fragmented Nuclei (%) [3]: 6% | Population Healthy Nuclei (%) [3]: 75% | Population Hoechst High Intensity Objects (%) [3]: 8% | Population Membrane Permeable-Phenotype (%) [3]: 0% | Population Mitochondria Different-Phenotype (%) [3]: 63% | Population Mitotic Cells (%) [3]: 55% | Population Normal (%) [3]: 91% | Population Pyknosed Nuclei (%) [3]: 18% | Population Tubulin-Different-Phenotype (%) [3]: 57% | Total Cell Count [3]: 315 | Population Apoptotic (%) [4]: 62% | Population Fragmented Nuclei (%) [4]: 5% | Population Healthy Nuclei (%) [4]: 72% | Population Hoechst High Intensity Objects (%) [4]: 16% | Population Mitochondria Different-Phenotype (%) [4]: 78% | Population Mitotic Cells (%) [4]: 37% | Population Normal (%) [4]: 83% | Population Pyknosed Nuclei (%) [4]: 21% | Population Tubulin-Different-Phenotype (%) [4]: 51% | Total Cell Count [4]: 265 | Population Apoptotic (%) [5]: 30% | Population Fragmented Nuclei (%) [5]: 9% | Population Healthy Nuclei (%) [5]: 79% | Population Hoechst High Intensity Objects (%) [5]: 6% | Population Membrane Permeable-Phenotype (%) [5]: 0% | Population Mitochondria Different-Phenotype (%) [5]: 24% | Population Mitotic Cells (%) [5]: 69% | Population Normal (%) [5]: 93% | Population Pyknosed Nuclei (%) [5]: 10% | Population Tubulin-Different-Phenotype (%) [5]: 21% | Total Cell Count [5]: 564 | Population Apoptotic (%) [6]: 31% | Population Healthy Nuclei (%) [6]: 82% | Population Hoechst High Intensity Objects (%) [6]: 5% | Population Membrane Permeable-Phenotype (%) [6]: 1% | Population Mitotic Cells (%) [6]: 68% | Population Normal (%) [6]: 94% | Population Pyknosed Nuclei (%) [6]: 8% | Population Tubulin-Different-Phenotype (%) [6]: 11% | Total Cell Count [6]: 515 | Population Apoptotic (%) [7]: 34% | Population Fragmented Nuclei (%) [7]: 6% | Population Healthy Nuclei (%) [7]: 80% | Population Hoechst High Intensity Objects (%) [7]: 6% | Population Membrane Permeable-Phenotype (%) [7]: 0% | Population Mitochondria Different-Phenotype (%) [7]: 53% | Population Mitotic Cells (%) [7]: 66% | Population Normal (%) [7]: 93% | Population Pyknosed Nuclei (%) [7]: 13% | Population Tubulin-Different-Phenotype (%) [7]: 49% | Total Cell Count [7]: 406 | Population Apoptotic (%) [8]: 60% | Population Fragmented Nuclei (%) [8]: 10% | Population Healthy Nuclei (%) [8]: 77% | Population Hoechst High Intensity Objects (%) [8]: 16% | Population Mitochondria Different-Phenotype (%) [8]: 70% | Population Mitotic Cells (%) [8]: 39% | Population Normal (%) [8]: 83% | Population Pyknosed Nuclei (%) [8]: 12% | Population Tubulin-Different-Phenotype (%) [8]: 39% | Total Cell Count [8]: 310 | Population Apoptotic (%) [9]: 21% | Population Fragmented Nuclei (%) [9]: 11% | Population Healthy Nuclei (%) [9]: 80% | Population Hoechst High Intensity Objects (%) [9]: 2% | Population Membrane Permeable-Phenotype (%) [9]: 1% | Population Mitochondria Different-Phenotype (%) [9]: 13% | Population Mitotic Cells (%) [9]: 78% | Population Normal (%) [9]: 97% | Population Pyknosed Nuclei (%) [9]: 7% | Population Tubulin-Different-Phenotype (%) [9]: 12% | Total Cell Count [9]: 930 | Population Apoptotic (%) [10]: 34% | Population Fragmented Nuclei (%) [10]: 13% | Population Healthy Nuclei (%) [10]: 81% | Population Mitochondria Different-Phenotype (%) [10]: 11% | Population Mitotic Cells (%) [10]: 65% | Population Pyknosed Nuclei (%) [10]: 5% | Population Tubulin-Different-Phenotype (%) [10]: 8% | Total Cell Count [10]: 751 | Population Apoptotic (%) [11]: 38% | Population Fragmented Nuclei (%) [11]: 12% | Population Healthy Nuclei (%) [11]: 75% | Population Hoechst High Intensity Objects (%) [11]: 4% | Population Membrane Permeable-Phenotype (%) [11]: 0% | Population Mitochondria Different-Phenotype (%) [11]: 49% | Population Mitotic Cells (%) [11]: 61% | Population Normal (%) [11]: 95% | Population Pyknosed Nuclei (%) [11]: 11% | Population Tubulin-Different-Phenotype (%) [11]: 35% | Total Cell Count [11]: 559 | Population Apoptotic (%) [12]: 53% | Population Fragmented Nuclei (%) [12]: 14% | Population Healthy Nuclei (%) [12]: 70% | Population Hoechst High Intensity Objects (%) [12]: 11% | Population Mitochondria Different-Phenotype (%) [12]: 50% | Population Mitotic Cells (%) [12]: 46% | Population Normal (%) [12]: 88% | Population Pyknosed Nuclei (%) [12]: 15% | Population Tubulin-Different-Phenotype (%) [12]: 38% | Total Cell Count [12]: 394
